Experiment: Toxicity liver stage against HepG2, at 10uM
Assay type: cell-based
Parameters: test concentration 10 uM, cell line HepG2-A16-CD81EGFP
Settings: human, HepG2-A16-CD81EGFP cells; read-out: INHIBITION
In short: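 Uninfected HepG2-A16-CD81EGFP cells, 3 × 10^3 per well, 1536-well, plated on prespotted compound at 10 μM final, parasite-free screening media added to match infected plates; puromycin 10 μM positive, DMSO 0.5% negative; run in parallel with 48 h PbLuc assay at 37 °C, 5% CO2; viability by CellTiter-Glo luminescence, normalized to controls.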

SMILES: Cc1csc(CN(C)C(=O)C2CCC(=O)N(CCN(C)C)C2)n1 (stereo not given)
- cytotoxicity at 10 µM: 15.6%

SMILES: COc1ccc(CNC[C@H]2COCc3nc4cccnc4n32)cn1
- cytotoxicity at 10 µM: -0.772%

SMILES: CC(c1ccncc1)N(CCN(C)C)C(=O)Nc1ccc(Cl)cc1 (stereo not given)
- cytotoxicity at 10 µM: 8.88%

SMILES: COc1ccc(S(=O)(=O)N2CCC(Cn3ccnc3)CC2)cc1
- cytotoxicity at 10 µM: -0.178%

SMILES: COc1ccc(-c2nnsc2C(=O)N2CCOCC2)cc1
- cytotoxicity at 10 µM: 3.03%

SMILES: COCCNC(=O)C[C@@H]1COC[C@H]2CN(C(=O)c3cnccn3)C[C@@H]12
- cytotoxicity at 10 µM: -12.2%

SMILES: Cc1c(Br)c(C(F)(F)F)nn1C(C)C(=O)O (stereo not given)
- cytotoxicity at 10 µM: 8.05%

SMILES: COc1ccc(C(C)Nc2ncnc3c2NC(=O)CN3)cc1 (stereo not given)
- cytotoxicity at 10 µM: 7.83%

SMILES: O=C(c1nn[nH]c1Nc1cccc(Cl)c1)N1CCSCC1
- cytotoxicity at 10 µM: 20.3%

SMILES: CCCNC(=O)c1nn(CC)cc1NC(=O)C(C)n1ncc(Cl)c1C (stereo not given)
- cytotoxicity at 10 µM: 7.19%

SMILES: Cc1nc(NCCc2ccc(Cl)cc2)cc(C(=O)N2CCOCC2)n1
- cytotoxicity at 10 µM: -4.78%

SMILES: Cc1c[nH]c(C2COCCN2C(=O)c2n[nH]c(=O)c3ccccc23)n1 (stereo not given)
- cytotoxicity at 10 µM: -0.555%

SMILES: CC(=O)NCCNC(=O)c1nc(C2CC2)n(-c2ccccc2Cl)n1
- cytotoxicity at 10 µM: 9.74%

SMILES: O=C1CN(Cc2occc2C(=O)NCCc2ccc(F)cc2)CCN1
- cytotoxicity at 10 µM: -10.2%

SMILES: Cc1nc(C(C)C)sc1C(=O)N(C)Cc1cnn(C)c1
- cytotoxicity at 10 µM: 6.45%

SMILES: N#Cc1ccc(F)c(CNC(=O)NC(CO)Cc2ccccc2)c1 (stereo not given)
- cytotoxicity at 10 µM: 1.98%

SMILES: O=C(NCC(O)c1ccc(F)c(F)c1)c1ccccc1F (stereo not given)
- cytotoxicity at 10 µM: -3%

SMILES: O=C(CS(=O)(=O)Cc1ccccc1)NCc1ccccc1F
- cytotoxicity at 10 µM: -17.6%

SMILES: COc1ccc(CCC(=O)N(C)CCN2CCOCC2)cc1OC
- cytotoxicity at 10 µM: 7.83%

SMILES: CC(C)c1nsc(NC2CC(=O)N(C(C)(C)C)C2)n1 (stereo not given)
- cytotoxicity at 10 µM: 5.09%

SMILES: CS(=O)(=O)N1CCC(OCCCc2ccccc2)C1 (stereo not given)
- cytotoxicity at 10 µM: 8.13%

SMILES: Cc1ccc(C2CSCCN2C(=O)c2cnsn2)o1 (stereo not given)
- cytotoxicity at 10 µM: 5.11%

SMILES: Cc1cc(CC(=O)NC2CCCN(c3ccccc3Cl)C2=O)n[nH]1 (stereo not given)
- cytotoxicity at 10 µM: 3.55%

SMILES: Cc1ccc2c(c1)OCCN2C(=O)c1ccc(=O)n(C)c1
- cytotoxicity at 10 µM: -5.88%

SMILES: CC(=O)N1CCN(C(=O)C2SCCc3sccc32)CC1 (stereo not given)
- cytotoxicity at 10 µM: -11.5%

SMILES: CC(C)Oc1cccc(C(O)CNC(=O)CCc2ccncc2)c1 (stereo not given)
- cytotoxicity at 10 µM: -3.82%

SMILES: Cc1ccc(C(=O)N2CCCC2c2nnc3n2CCCCC3)o1 (stereo not given)
- cytotoxicity at 10 µM: -6.05%

SMILES: CCc1nc(C)c([C@H]2CN(C)C[C@@H]2C(=O)Nc2ccccc2F)[nH]1
- cytotoxicity at 10 µM: 2.16%

SMILES: CC(C)Oc1cc(N2CC[C@H](CO)[C@@H](O)C2)nc(N)n1
- cytotoxicity at 10 µM: 2.41%

SMILES: CCCc1nnc(NC(C)c2ccc(F)cc2)o1 (stereo not given)
- cytotoxicity at 10 µM: 2.08%

SMILES: Cc1ccccc1CN1CCN(C(=O)c2ccn(C(C)(C)C)c2)CC1
- cytotoxicity at 10 µM: -0.585%

SMILES: CC(O)c1cn(CC2CCN(C(=O)CN(C)C(C)C)CC2)nn1 (stereo not given)
- cytotoxicity at 10 µM: -1.58%

SMILES: Cc1cc(C)c2nc(CN3C[C@H](CCO)[C@@H](N)C3)cc(O)c2c1
- cytotoxicity at 10 µM: 5.29%

SMILES: COc1ccccc1N1CCN(C(=O)CCn2ccc(C)n2)CC1(C)C
- cytotoxicity at 10 µM: -8.64%

SMILES: O=S(=O)(c1c(N2CCCCC2)ccc2nonc12)N1CCCCC1
- cytotoxicity at 10 µM: -3.39%

SMILES: COCC(=O)N1CCc2cccc(S(=O)(=O)N3CCN(C)CC3)c2C1
- cytotoxicity at 10 µM: 5.07%

SMILES: O=C(O)CCc1cc2n(n1)CCCN(C(=O)c1ccc3cc[nH]c3c1)C2
- cytotoxicity at 10 µM: -13.3%

SMILES: COC(=O)c1cc(C(=O)N2CCCC(C)C2)n(-c2ccccc2)n1 (stereo not given)
- cytotoxicity at 10 µM: -11.9%

SMILES: COc1ccccc1C(O)CNCc1c(C(C)C)nn(C)c1N(C)C (stereo not given)
- cytotoxicity at 10 µM: -7.31%

SMILES: Cc1cc(C)c(CNC(=O)N2CCN(c3ncccn3)CC2)c(=O)[nH]1
- cytotoxicity at 10 µM: -6.28%

SMILES: N#Cc1ccnc(N2CCN(C(=O)Cc3ccc4c(c3)CCO4)CC2)c1
- cytotoxicity at 10 µM: -4.1%

SMILES: Cc1ccc(CNC(=O)CN2CCCC(Cn3cncn3)C2)s1 (stereo not given)
- cytotoxicity at 10 µM: -1.78%

SMILES: O=C(CCCNc1ncccn1)N1CCCC(n2cccn2)C1 (stereo not given)
- cytotoxicity at 10 µM: 7.34%

SMILES: Cc1nc(N(C)C)nc2c1COCC21CCN(CC2CC2)C1 (stereo not given)
- cytotoxicity at 10 µM: -8.94%

SMILES: Cn1cc(CN2CCOC3(CCCN(C(=O)c4ccco4)C3)C2)cn1 (stereo not given)
- cytotoxicity at 10 µM: -23.9%

— ChEMBL document CHEMBL4513216, “Probing the Open Global Health Chemical Diversity Library for Multistage-Active Starting Points for Next-Generation Antimalarials” (ACS Infect Dis, 2020)
